From article PMC5604227 (Biochemistry, 2016)
Values joined by “and” are separate entries in the source; they are usually repeats but may differ in a detail not shown here. Equal values may be shown once.

Columns and labels:
[1] = target: T1, wild-type TSase (Escherichia coli, UniProt P0A884); design: species or system E. coli
In short: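 1H-13C HSQC of wild-type TSase with dUMP bound, U-[2H,13C,15N] ILV-methyl labelled (Ile δ1 only; Leu/Val one methyl protonated). Fraction of the covalently bound state taken from the relative intensities of its assigned resonances. Forward covalent-bond formation rate calculated from that fraction and a prior literature bond-breakage rate (H5 solvent exchange, 0.01 min−1, similar pH and temperature).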

[2] = target: T1, wild-type TSase; conditions: ITC; cited from earlier work
[3] = target: T2, C146S TSase (Escherichia coli, UniProt P0A884, C146S); test: ITC of dUMP binding to C146S TSase; design: species or system E. coli
[4] = test system: TSase (wild-type and C146S); design: species or system E. coli
[5] = target: T2, C146S TSase; conditions: cited from earlier work
[6] = target: C146S-dUMP complex (Escherichia coli, UniProt P0A884, C146S); assay type: binding, E. coli; conditions: 5 °C
[7] = C146S relative to wild-type, 25 °C

T2 sequence (P0A884 whole entry C146S): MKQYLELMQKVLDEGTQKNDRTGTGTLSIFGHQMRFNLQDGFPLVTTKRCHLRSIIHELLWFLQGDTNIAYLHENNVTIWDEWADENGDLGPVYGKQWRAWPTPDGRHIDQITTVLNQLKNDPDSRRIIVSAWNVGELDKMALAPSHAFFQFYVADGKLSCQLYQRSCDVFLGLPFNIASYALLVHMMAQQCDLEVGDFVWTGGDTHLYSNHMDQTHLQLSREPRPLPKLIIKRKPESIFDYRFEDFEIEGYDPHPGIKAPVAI
T1 sequence (P0A884 whole entry): as the sequence (P0A884 whole entry C146S) above, with S146C counted along it
Sequence of C146S-dUMP complex (P0A884 whole entry C146S, one chain of several): as the sequence (P0A884 whole entry C146S) above

Which “population of the minor (covalent) state relative to dUMP complex” value ([1]; wild-type TSase complex) does the source give for `O=c1[nH]c(=O)n([C@H]2C[C@H](O)[C@@H](COP(=O)(O)O)O2)cc1F` [5F-dUMP] here?
Its value is “significantly increased”.

What does the source list for `O=c1ccn([C@H]2C[C@H](O)[C@@H](COP(=O)(O)O)O2)c(=O)[nH]1` [dUMP]?
change in protonation state on binding (loss of proton per binding event) [2]: less than 0.1 proton; fraction of covalently bound state ([1]; wild-type dUMP complex, from resonance intensities): 19% and ~20%; fold weaker dUMP binding [3, 7]: 18 fold and 20 fold; ΔΔG°bind penalty for formation of the dUMP complex [3, 7]: 1.7 kcal/mol; change in TΔS° per binding event ([3]; C146S vs wild-type): ~1 kcal/mol; sum of calorimetric TΔΔS° values for both binding events ([3]; C146S vs wild-type): -1.7 kcal/mol; total TΔΔS°conf associated with binding both dUMP molecules ([4]; scaled to probes in the dimer, C146S vs wild-type): -2.08 ± 0.18 kcal/mol; ΔS°conf opposing binding of each dUMP molecule ([4]; wild-type TSase): ~1 kcal/mol; fold weaker KD of C146S for dUMP than wild-type [5]: ~2 fold

For `Cc1nc2ccc(CN(C)c3ccc(C(=O)N[C@@H](CCC(=O)O)C(=O)O)s3)cc2c(=O)[nH]1` [Raltitrexed], which “cooperativity ρ” value [6] is on record?
Its value is 1.3 ± 0.3.
